# Sampled rows, rich in hits. Any-hit rate of the full collection: about 4%.
# PHOSPHO1 inh – PHOSPHO1 (human) inhibition | inhibition, % at 13.3 µM | recombinant PHOSPHO1, absorbance phosphatase assay | hit rate 1.1% among 290,000 | AID 1565 | Q8TCT1; in the data active = inhibition above about 60%
# Target sequence (Q8TCT1 whole entry, looked up): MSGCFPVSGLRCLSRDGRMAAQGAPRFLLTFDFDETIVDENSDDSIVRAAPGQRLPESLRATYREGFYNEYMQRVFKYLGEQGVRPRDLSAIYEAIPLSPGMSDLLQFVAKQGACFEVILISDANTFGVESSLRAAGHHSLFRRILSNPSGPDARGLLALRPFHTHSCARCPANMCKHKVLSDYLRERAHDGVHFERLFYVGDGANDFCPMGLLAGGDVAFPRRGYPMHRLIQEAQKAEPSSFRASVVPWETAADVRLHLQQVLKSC
# KCNK9 inh – inhibitors of human KCNK9 two-pore domain potassium channel | Q9NPC2 | HEK293 KCNK9, FluxOR thallium flux fluorescence; active compounds read low | B-score at 10 µM | hit rate 1.2% among 310,000;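 active = ratio B-score over 3 SD below the library mean, with starting fluorescence within 5 SD of its mean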;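 note: negative B-score means less thallium flux so channel inhibition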
# Target sequence (Q9NPC2 whole entry, looked up, the tested form may be a part): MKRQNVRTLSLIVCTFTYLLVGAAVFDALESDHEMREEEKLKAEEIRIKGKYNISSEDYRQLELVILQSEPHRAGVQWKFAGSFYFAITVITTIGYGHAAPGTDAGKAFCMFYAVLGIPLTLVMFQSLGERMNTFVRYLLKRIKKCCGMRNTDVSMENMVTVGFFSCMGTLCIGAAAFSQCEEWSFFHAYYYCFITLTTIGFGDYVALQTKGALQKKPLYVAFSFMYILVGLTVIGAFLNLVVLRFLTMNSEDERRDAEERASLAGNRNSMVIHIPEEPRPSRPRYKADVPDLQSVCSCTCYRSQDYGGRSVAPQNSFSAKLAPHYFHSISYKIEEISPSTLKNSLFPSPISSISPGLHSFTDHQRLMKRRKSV
# KCNQ1 pot – potentiates or activates the human KCNQ1 potassium channel | CHO-K1 KCNQ1, thallium flux FluxOR fluorescence; active compounds read high | B-score at 10 µM | hit rate 0.35% among 310,000 | P51787;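 active = fluorescence ratio B-score, a plate-corrected score, at least three library SD, with initial intensity B-score within 5 SD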
#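 Assay system: CHO-K1 cells stably expressing KCNQ1. Medium: assay buffer for compound exposure, DMSO matched across wells. Timing: 37 °C overnight plating, 90-min dark dye load, 20-min compound pretreatment. Signal: kinetic FluxOR fluorescence, 10 s baseline plus 110 s post-stimulus.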
# KCNQ1 inh – inhibitors of human KCNQ1 potassium channel. AID 2642. P51787. CHO-K1 KCNQ1, FluxOR thallium flux fluorescence; active compounds read high. hit rate 1.3% among 310,000. B-score at 10 µM;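 active = compounds whose thallium flux B-score, printed positive for inhibition, exceeds three library SD while starting fluorescence stays within three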;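 note: channel opened by potassium depolarization with thallium stimulus after 20 min compound exposure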
# hERG rescue – compounds protecting human hERG from proarrhythmic drug block; hit rate 0.51% among 310,000; Q12809; AID 1511; activation (rescue from dofetilide block), less the hit threshold, % at 10 µM; CHO-hERG, FluxOR thallium flux, dofetilide IC70 present;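 active = activation above the mean of controls blocked by dofetilide plus 5 SD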;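 note: thallium influx through hERG after potassium depolarization seen as dye fluorescence rise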
# KCNK3 inh – human KCNK3 channel inhibition, primary screen; CHO-KCNK3 thallium flux, FluxOR fluorescence; active compounds read low; B-score at 10 µM; hit rate 0.84% among 340,000;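 active = B-score under library mean minus 4 SD, starting fluorescence ratio at most library mean plus 5 SD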;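 note: more negative B-score means stronger inhibition of thallium flux through KCNK3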
# A number is an active result; n = inactive; x = not tested or not shown.
SMILES,PHOSPHO1 inh,KCNK9 inh,KCNQ1 pot,KCNQ1 inh,hERG rescue,KCNK3 inh
CNC(=O)c1c(NC(=O)c2ccc(S(=O)(=O)N(C)c3ccccc3)cc2)sc2c1CCN(C(C)C)C2,n,-8.12,n,n,n,x
CCCCn1c(SCC(=O)Nc2cc(C)on2)nc2ccsc2c1=O,n,n,n,n,n,n
COc1ccccc1N1CCN(/N=C/c2cc(Br)ccc2F)CC1,x,n,n,9,n,n
CCc1nc(N2CCCC(C)C2)c2oc3ccccc3c2n1 (centres undefined),n,-7.4,n,n,n,n
COc1cc(C2c3c(oc4ccccc4c3=O)C(=O)N2c2ccc(C)cn2)ccc1O (centres undefined),n,n,n,n,n,n
O=C(C=Cc1ccccc1O)c1ccccc1O,x,x,x,x,x,n
Cc1cc(C)c(C)c(S(=O)(=O)N2CCC(C(=O)NCc3ccco3)CC2)c1C,x,x,x,x,x,n
Cc1cccc(/C=C/C(=O)c2ccc([N+](=O)[O-])o2)c1,x,n,n,8,n,n
CCOC(=O)C(C)n1cnc2c(nnn2-c2ccccc2)c1=O (centres undefined),n,n,n,n,n,n
CN(CC(O)CN)CC(O)CN1CCCCC1 (centres undefined),n,n,n,n,5.7,n
Cc1c(C(=O)OCC(=O)N2CC(=O)Nc3ccccc32)oc2ccc(Br)cc12,n,n,n,n,7.2,n
Clc1cccc(Cl)c1CSc1nnc(-c2ccncc2)s1,n,n,n,n,n,n
COc1ccc(-c2cc(C(=O)N3CCC3)c3ccccc3n2)cc1OC,x,n,n,n,n,n
NC(=O)c1cc([N+](=O)[O-])cc2c1C=Cc1ccccc1O2,n,n,n,n,n,n
Cc1cc(N2CCCCC2)n2nc(C)c(-c3ccccc3)c2n1,n,n,n,n,n,n
Clc1cc2c(c(Cn3cnc4ccccc43)c1)OCOC2,n,n,n,n,n,n
Cc1cc(Oc2ccc(C)c(Cl)c2)nc(SCC(=O)c2ccccc2)n1,n,-7.16,n,n,n,n
Cc1ccc(NC(=O)Nc2ccc(F)cc2)nc1,n,n,n,n,n,n
COc1cc(/C=C/C(=O)N2CCN(c3ccccn3)CC2)cc(OC)c1OC,n,n,n,n,n,n
Cc1noc(C)c1S(=O)(=O)Nc1cccc(C(F)(F)F)c1,n,n,n,6,n,n
O=c1c2c(-c3cccs3)csc2[nH]c(=S)n1-c1ccccc1,67,n,n,n,n,n
CC(C)(c1ccccc1)c1ccc(OCC(O)CNC2CCN(Cc3ccccc3)CC2)cc1 (centres undefined),n,-7.5,n,8,n,n
Cc1cccc(C(CC(=O)NCCc2ccccc2)c2ccccc2)c1O (centres undefined),n,n,n,n,n,n
COc1ccc(/C=N/NC(=O)c2ccn[nH]2)cc1COc1ccc([N+](=O)[O-])c(C)c1,n,n,n,6,n,n
C=CCn1c(SCC(=O)O)nc2sc(CC)cc2c1=O,n,n,n,n,n,n
SMILES,PHOSPHO1 inh,KCNK9 inh,KCNQ1 pot,KCNQ1 inh,hERG rescue,KCNK3 inh
Cc1ccccc1OCC(=O)N=Nc1c(O)n(C)c2ccccc12,n,n,8,n,n,n
CCOc1ccc(-c2nnc3ccc(SCC(=O)Nc4nc5ccccc5s4)nn23)cc1,n,n,n,n,n,n
CC1CC(C)CN(S(=O)(=O)c2ccc(C(=O)N3CCCC3)cc2)C1 (centres undefined),n,n,n,n,n,n
C=CCc1c(OC(C)=O)c2ccccc2n(C)c1=O,n,n,n,n,n,n
CCOC(=O)Cn1c(=S)[nH]c2c(oc3ccc(Cl)cc32)c1=O,93.0,n,12,n,n,n
CC1=C(C(=O)N2CCOCC2)C(c2ccc(C)cc2)NC(=S)N1 (centres undefined),n,n,n,n,n,n
CCCc1nc2ccc(NC(=O)c3cccs3)cc2c(=O)n1Cc1ccccc1Cl,n,-6.8,n,n,n,n
Cc1noc(C)c1COc1ccccc1C(=O)NCCOc1ccccc1F,x,x,x,x,x,n
CC1=C(C(=O)Nc2cccnc2)C(c2ccncc2)n2nnnc2N1 (centres undefined),x,n,n,n,n,n
COc1ccccc1C1CCN(C(=O)C2CCCCC2)CC1,n,n,n,n,n,n
Cc1ccc(CNC(=O)c2cn(C3CCCCC3)c(=O)c3c2c2ccccc2n3C)o1,n,n,n,n,n,-9.41
Clc1ccccc1-c1nnc2sc(-c3ccc(Br)o3)nn12,80,n,n,n,n,n
Cc1cccc(NC(=O)C2CCN(S(=O)(=O)c3c(C)nn(C)c3C)CC2)n1,n,n,n,n,n,n
COc1ccc(C2=NN(c3ccccc3)C(=O)/C2=C\c2ccc(O)c(OC)c2)cc1,n,n,n,11,n,n
O=[N+]([O-])/C=C\c1ccc(N2CCCC2)c(F)c1,n,n,n,n,n,-9.6
COc1ccc(C(=O)NC(C)CCCC(C)(C)O)cc1OC1CCN(C(C)=O)CC1 (centres undefined),n,n,n,n,n,n
O=[N+]([O-])c1ccc(-c2ccc(/C=N/n3cnnc3)o2)c(Br)c1,n,n,n,n,7.5,n
CC(=O)c1ccccc1NC(=O)COC(=O)CSCC(=O)Nc1cc(C)on1,x,n,n,n,n,n
O=C(CC1Sc2ccccc2NC1=O)OCC(=O)N1CCc2ccccc21 (centres undefined),62.4,n,n,n,n,n
c1ccc(Nc2nc(N3CCCC3)nc(N3CCCC3)n2)cc1,n,n,n,n,n,n
N#C/C(=C\c1ccc(N2CCOCC2)o1)C(=O)NCC1CCCO1 (centres undefined),n,n,n,9,n,n
CCN1CCc2c(sc(NC(=O)c3ccc4ccccc4c3)c2C(N)=O)C1,n,-6.8,n,n,n,n
CC(C)C[C@H](NC(=O)C1CC(=O)N(c2ccc3c(c2)OCO3)C1)C(=O)NC1CCCC1 (some centres undefined),70,n,n,n,n,n
Cc1oc(S(=O)(=O)N2CCCC2)cc1C(=O)Nc1ccccc1,n,n,n,n,n,n
O=C(N/N=C/c1sc(N2CCOCC2)nc1-c1ccccc1)c1cccc(S(=O)(=O)N2CCCC2)c1,n,n,n,6,n,n
COc1ccc(OC)c(-n2c(-c3cccc(C)c3)n[nH]c2=S)c1,n,n,n,n,n,n
O=C(CCSc1nc(-c2ccco2)cc(C(F)(F)F)n1)N1CCN(c2ccccn2)CC1,n,n,n,n,n,n
COc1ccc2c(c1)CCc1sc(NC(=O)c3ccc(C)cc3)nc1-2,n,n,n,n,n,n
O=C(Nc1ccc(Cl)c(Cl)c1)Nc1ccc(Br)cc1F,n,n,n,7,n,n

# Assay outcomes as filed in PubChem.
